Experimental data gathered from unrelated publications.
Compare with care: the assays were run in different laboratories.
GRM3: Metabotropic glutamate receptor 3 (GRM3, Homo sapiens, UniProt Q14832)
SLC6A2: Sodium-dependent noradrenaline transporter (SLC6A2, Homo sapiens, UniProt P23975)
PTPN12: Tyrosine-protein phosphatase non-receptor type 12 (PTPN12, Homo sapiens, UniProt Q05209)
NPSR1: Neuropeptide S receptor (NPSR1, Homo sapiens, UniProt Q6W5P4)
TPR: Trypanothione reductase (TPR, Trypanosoma cruzi, UniProt P28593)
Aldo-keto reductase family 1 member A1: Aldo-keto reductase family 1 member A1 (Rattus norvegicus, UniProt P51635)
Dual specificity calcium/calmodulin-dependent 3',5'-cyclic nucleotide phosphodiesterase 1B: Dual specificity calcium/calmodulin-dependent 3',5'-cyclic nucleotide phosphodiesterase 1B (Homo sapiens, UniProt Q01064)

COc1ccc(-c2cc(C(N)=O)ncc2OCc2ccnc(C)c2)c(F)c1  IC50 (GRM3; ion flux, antagonist): > 10 µM
NC(=O)c1cccc(-c2cccc(OC(=O)NC3CCCCC3)c2)c1  IC50 (Cocaine esterase (CES2, Homo sapiens, UniProt O00748); enzyme activity, inhibitor): 0.072 µM
COc1ccc(-c2cc(C(N)=O)ncc2OCc2cnc(OC)nc2)c(F)c1  IC50 (GRM3; ion flux, antagonist): > 10 µM
Clc1ccc(C(c2ccccc2)c2nnnn2CCCCN2CCC(CCCc3ccccc3)CC2)cc1 (stereo not drawn)  IC50 (SLC6A2; transporter uptake, inhibitor): 0.232 µM
Cc1ccc(C(=O)Nc2ccc(S(=O)(=O)O)c3cc(S(=O)(=O)O)cc(S(=O)(=O)O)c23)cc1NC(=O)c1cccc(NC(=O)Nc2cccc(C(=O)Nc3cc(C(=O)Nc4ccc(S(=O)(=O)O)c5cc(S(=O)(=O)O)cc(S(=O)(=O)O)c45)ccc3C)c2)c1  IC50 (PTPN12; enzyme activity, inhibitor): 11 µM
COc1cccc(C2c3c(ncn(-c4ccccc4C)c3=N)Oc3ccc4ccccc4c32)c1 (stereo not drawn)  IC50 (NPSR1; cAMP, antagonist, TR-FRET): 9.72 µM
COc1ccc(-c2cc(C(N)=O)ncc2OCc2ccnc(F)c2)c(F)c1  IC50 (GRM3; ion flux, antagonist): > 10 µM
Fc1ccc(C(c2ccc(F)cc2)c2nnnn2CCCCN2CCC(Cc3ccc(Cl)c(Cl)c3)CC2)cc1  IC50 (SLC6A2; transporter uptake, inhibitor): 0.521 µM
Cc1ccc(OCC(O)Cn2c(=N)n(CCN3CCCCC3)c3ccccc32)cc1 (stereo not drawn)  IC50 (TPR; enzyme activity, inhibitor): ≤ 10 µM
O=S(=O)(Nc1nc2cc(Cl)ccc2o1)c1cc(Cl)ccc1Cl  IC50 (Fructose-1,6-bisphosphatase 1 (Mus musculus, UniProt Q9QXD6, G27P); enzyme activity, inhibitor): > 100 µM
Clc1ccc(C(c2ccccc2)c2nnnn2CCCCN2CCC(Cc3ccc(Cl)c(Cl)c3)CC2)cc1 (stereo not drawn)  IC50 (SLC6A2; transporter uptake, inhibitor): 0.78 µM
N=c1n(CCN2CCCCC2)c2ccccc2n1CC(O)COc1ccccc1 (stereo not drawn)  IC50 (TPR; enzyme activity, inhibitor): ≤ 10 µM
COc1ccc2nc(/N=C3/NC(=O)C(=Cc4ccc(Cl)cc4)S3)sc2c1  IC50 (Aldo-keto reductase family 1 member A1; enzyme activity, inhibitor, absorbance; pH 7.2): 18.3 µM
Cc1cnc(-c2ccc(-c3ccc(NC(=O)Nc4c(F)cc(F)cc4F)cc3F)c3c2C(=O)NC3)[nH]1  IC50 (Serine/threonine-protein kinase 10 (STK10, Homo sapiens, UniProt O94804); enzyme activity, inhibitor): 0.0433 µM
CN[C@H]1CC[C@@H](c2ccc(Cl)c(Cl)c2)c2ccccc21  IC50 (PTPN12; enzyme activity, inhibitor, fluorescence): 55 µM
CN(C)CCCN1c2ccccc2Sc2ccc(Cl)cc21  IC50 (TPR; enzyme activity, inhibitor, absorbance): 6.32 µM
COc1cccc(C2c3c(ncn(-c4ccncc4)c3=N)Oc3ccc4ccccc4c32)c1 (stereo not drawn)  IC50 (NPSR1; calcium signal, antagonist): 4.38 µM
Clc1ccc(C(c2ccccc2)c2nnnn2CCCN2CCC(CCCc3ccccc3)CC2)cc1 (stereo not drawn)  IC50 (SLC6A2; transporter uptake, inhibitor): 0.527 µM
O=P(O)(O)OC[C@H]1O[C@@](CO)(OP(=O)(O)O)[C@@H](O)[C@@H]1O  IC50 (Fructose-1,6-bisphosphatase 1 (Mus musculus, UniProt Q9QXD6); enzyme activity, inhibitor): 1.69 µM
COc1ccc2nc(/N=C3/NC(=O)C(=Cc4cc(OC)c(O)c(OC)c4)S3)sc2c1  IC50 (Aldo-keto reductase family 1 member A1; enzyme activity, inhibitor, absorbance; pH 7.2): 42.1 µM
OC1c2ccccc2CCc2ccccc21  IC50 (TPR; enzyme activity, inhibitor, absorbance): > 100 µM
COc1cccc(C2c3c(ncn(-c4ccccc4OC)c3=N)Oc3ccc4ccccc4c32)c1 (stereo not drawn)  IC50 (NPSR1; calcium signal, antagonist): 1.1 µM
COc1ccc2c(Oc3ccc4c(C(=O)Nc5ccccc5N)cccc4c3)ccnc2c1  IC50 (Fibroblast growth factor receptor 1 (FGFR1, Homo sapiens, UniProt P11362); enzyme activity, inhibitor): > 0.5 µM
CC(=O)N[C@@H](Cc1c[nH]c2ccccc12)C(=O)N[C@@H](CCC(=O)C=[N+]=[N-])C(=O)OC(C)C  IC50 (Glutaminase kidney isoform, mitochondrial (GLS, Homo sapiens, UniProt O94925); enzyme activity, inhibitor, radiometric): > 1000 µM
COc1ccc(C2c3c(ncn(CCCc4ccccc4)c3=N)Oc3ccc4ccccc4c32)cc1OC (stereo not drawn)  IC50 (NPSR1; calcium signal, antagonist): > 30 µM
O=C1c2ccccc2-c2cccc3cccc1c23  IC50 (PTPN12; enzyme activity, inhibitor): > 150 µM
Cc1nn2c(-c3c(C)nn(C)c3-c3ccc(C(F)(F)F)cc3)nc(CO)c2c(=O)[nH]1  IC50 (Dual specificity calcium/calmodulin-dependent 3',5'-cyclic nucleotide phosphodiesterase 1B; enzyme activity, inhibitor): 5.26 µM
COc1cccc(C2c3c(ncn(-c4cccc(C)c4)c3=N)Oc3ccc4ccccc4c32)c1 (stereo not drawn)  IC50 (NPSR1; cAMP, antagonist, TR-FRET): 12.2 µM
CCCc1ccccc1  IC50 (TPR; enzyme activity, inhibitor, absorbance): > 100 µM
O=C1NC(=O)/C(=C/c2ccc(OCCNc3nc4c(cnn4C4CCCC4)c(=O)[nH]3)c(F)c2)S1  IC50 (Dual specificity calcium/calmodulin-dependent 3',5'-cyclic nucleotide phosphodiesterase 1B; enzyme activity, inhibitor): 0.0065 µM
COc1ccc2nc(/N=C3/NC(=O)C(=Cc4ccc(O)cc4)S3)sc2c1  IC50 (Aldo-keto reductase family 1 member A1; enzyme activity, inhibitor, absorbance; pH 7.2): 1.24 µM
ClCCOC1c2ccccc2CCc2ccccc21  IC50 (TPR; enzyme activity, inhibitor, absorbance): 29.7 µM
COc1cccc(C2c3c(ncn(-c4ccccc4Cl)c3=N)Oc3ccc4ccccc4c32)c1 (stereo not drawn)  IC50 (NPSR1; calcium signal, antagonist): 5.51 µM
N=c1n(CCOc2ccccc2)c2ccccc2n1CCN1CCCCC1  IC50 (TPR; enzyme activity, inhibitor): ≤ 10 µM
Nc1ncnc2c1C(c1ccccc1)c1c(ccc3ccccc13)O2 (stereo not drawn)  IC50 (NPSR1; cAMP, antagonist, TR-FRET): 7.72 µM
O=c1[nH]c(=S)n(Cc2ccc(Cl)cc2CNCC(F)(F)F)c2cc[nH]c12  IC50 (Myeloperoxidase (MPO, Homo sapiens, UniProt P05164); enzyme activity, inhibitor): 0.035 µM
C=CC(=O)Nc1cc(Nc2nccc(Nc3cc(Cl)c(F)cc3C(C)(C)O)n2)c(OC)cc1N1CC[C@@H](N(C)C)C1  IC50 (MAP kinase-interacting serine/threonine-protein kinase 2 (MKNK2, Homo sapiens, UniProt Q9HBH9); enzyme activity, inhibitor; with preincubation): 1.03 µM
COc1cccc(C2c3c(ncn(-c4cccc(C#N)c4)c3=N)Oc3ccc4ccccc4c32)c1 (stereo not drawn)  IC50 (NPSR1; calcium signal, antagonist): 4.38 µM
O=C(Oc1cc(O)cc2c1C[C@@H](OC(=O)c1cc(O)c(O)c(O)c1)[C@@H](c1cc(O)c(O)c(O)c1)O2)c1cc(O)c(O)c(O)c1  IC50 (PTPN12; enzyme activity, inhibitor, fluorescence): 0.02 µM
